Assays:
[1] = Displacement of [3H]DTG from sigma 2 receptor in rat liver membrane after 120 mins; format: cell membranes
How it was run: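 Rat liver membranes (~300 µg protein) incubated with ~5 nM [3H]DTG plus 1 µM (+)-pentazocine to mask σ1 sites, 120 min at room temperature; 10 µM haloperidol defines nonspecific binding; filtration and scintillation counting. One-site nonlinear regression IC50, converted to Ki by Cheng-Prusoff; mean ± SEM.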

[2] = Selectivity for rat liver sigma 2 receptor over guinea pig brain sigma 1 receptor
[3] = target: Sigma non-opioid intracellular receptor 1 (Cavia porcellus, UniProt Q60492); assay: Displacement of [3H](+)-pentazocine from sigma 1 receptor in guinea pig brain membrane after 90 mins; format: cell membranes
Sequence of Sigma non-opioid intracellular receptor 1 (Q60492 whole entry): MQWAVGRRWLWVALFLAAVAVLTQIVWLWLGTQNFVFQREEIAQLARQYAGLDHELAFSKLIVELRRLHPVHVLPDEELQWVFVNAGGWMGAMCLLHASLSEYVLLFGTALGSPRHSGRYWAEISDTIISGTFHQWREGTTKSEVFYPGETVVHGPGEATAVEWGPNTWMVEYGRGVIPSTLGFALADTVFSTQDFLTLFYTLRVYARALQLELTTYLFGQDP
How it was run: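 Guinea pig brain membranes (~300 µg protein) with ~5 nM [3H](+)-pentazocine, 90 min at room temperature; nonspecific binding with 10 µM haloperidol; stopped with ice-cold Tris/NaCl buffer, filtered, scintillation counted. IC50 by nonlinear regression, one-site fit; Ki by Cheng-Prusoff, mean ± SEM.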

Row | Ki [1] [µM] | Ratio Ki [2] | Ki [3] [µM] | Structure (SMILES)
1 | 0.00065 | 1660 |  | COc1cc2c(cc1OC)CN(CCCCNC(=O)c1cc(Br)ccc1OCCF)CC2
2 | 0.386 | 40 | 15.3 | COc1cc2c(cc1OC)CN(CCCCNC(=O)c1cc(Br)cc(OC)c1OCCF)CC2
